Compound activity from PubChem BioAssay.
MEKK2 WT-MEK5: raises or lowers MEK5 binding to wildtype human MEKK2 PB1 domain. binding response (% of control), % at 10 µM. AID 1531. Q9Y2U5. actives 1.1% (n = 290,000). bead flow cytometry, Alexa488-MEK5 binding to MEKK2 WT; actives lie on both sides; in the data active means binding response below about 67% or above about 130%
MEKK2 mut-MEK5: signal of MEK5 binding to mutant human MEKK2 PB1 domain; actives 0.35% (n = 290,000); bead flow cytometry, Alexa488-MEK5 binding to MEKK2 mutant; percent response, % at 10 µM; AID 1530; in the data active means percent response above about 24%, passing the limit was not always enough
T cell modulator: modulates CD8 T cell binding to vesicles; response (vesicle binding), % at 7 µM; actives 0.068% (n = 330,000); 2C CD8+ T cell-vesicle binding, flow cytometry; stronger effect = lower value;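 active means response, share of CD8 T cells binding vesicles, and their 90th percentile fluorescence all below set limits, cut at about 80% in these data, passing the limit was not always enough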;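 further: values below 100% mean blocked vesicle binding to the CD8+ T cells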
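Test system: purified 2C TCR transgenic mouse naive CD8+ T cells. Probe or stimulus: QL9-peptide-loaded Drosophila micro-vesicles bearing Ld, ICAM-1 and B7-1. Incubation: binding step 1.5 h, 37 °C, antibody labelling 20 min, ice. Measured by: flow cytometry of vesicle-bound cells.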
UCH37 inh: inhibitors of human deubiquitinating enzyme UCH37 | purified proteasome/UCH37, Ub-AMC cleavage fluorescence | inhibition, % (concentration not given with the values) | AID 588478 | actives 0.33% (n = 330,000);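 active means mean inhibition over replicate wells above about 20%, limit read from the data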;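 further: 0% = compound-free wells with enzyme and 100% = wells lacking proteasome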
Target sequence (Q9Y5K5 whole entry, looked up): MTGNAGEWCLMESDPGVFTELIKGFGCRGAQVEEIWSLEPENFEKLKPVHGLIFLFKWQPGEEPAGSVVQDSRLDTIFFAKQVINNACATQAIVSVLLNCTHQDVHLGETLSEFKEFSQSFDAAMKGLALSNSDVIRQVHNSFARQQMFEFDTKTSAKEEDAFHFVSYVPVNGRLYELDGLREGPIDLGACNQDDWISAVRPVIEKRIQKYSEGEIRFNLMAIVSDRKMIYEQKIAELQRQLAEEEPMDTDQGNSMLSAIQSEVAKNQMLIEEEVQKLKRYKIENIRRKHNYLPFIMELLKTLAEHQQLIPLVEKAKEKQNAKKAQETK
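Material: human UCH37 enzyme supplied as purified proteasome complex / Amount: 0.15 nM proteasome as dispensed / Buffer or medium: pH 7.4 Tris-HCl (50 mM) with ovalbumin, ATP-MgCl2, DTT / Times: preincubation 30 min, reaction 25 min, room temperature / Technique: AMC fluorescence from Ub-AMC cleavage, excitation 355 nm, emission 460 nm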
Rce1 inh: yeast Ras-converting enzyme inhibition | Q03530 | yeast membranes, quenched prenylated peptide cleavage fluorescence | calls only | actives 0.27% (n = 290,000) | AID 2563;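 active means fall in fluorescence gain of 50% or more versus controls, with final raw signal at or below 3038400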;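 further: plate controls were neutral control wells for no effect and wells lacking membranes for full effect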
Target sequence (Q03530 whole entry, looked up): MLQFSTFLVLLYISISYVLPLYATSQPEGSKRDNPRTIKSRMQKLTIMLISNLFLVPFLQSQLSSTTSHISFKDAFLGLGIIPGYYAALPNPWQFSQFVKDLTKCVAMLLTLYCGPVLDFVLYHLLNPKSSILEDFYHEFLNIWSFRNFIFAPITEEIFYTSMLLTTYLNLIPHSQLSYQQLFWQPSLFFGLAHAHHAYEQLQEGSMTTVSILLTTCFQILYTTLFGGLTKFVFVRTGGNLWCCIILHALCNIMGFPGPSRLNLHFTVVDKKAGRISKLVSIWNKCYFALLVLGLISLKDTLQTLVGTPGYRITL
MEKK3 PB1 HTS: MEKK3-MEK5 PB1 interaction, increase or decrease. Q99759. bead-based flow cytometry, Alexa488-MEK5 binding to MEKK3; actives lie on both sides; 0 = blocked by unlabeled MEK5, 100 = vehicle. binding response (% of control), % at 10 µM. actives 1.4% (n = 290,000);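 active means binding response more than 3 SD above or below the average of its plate-row segment, actives on both sides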;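 further: Alexa488 bead fluorescence after subtracting the streptavidin-only scavenger bead signal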
MEKK2wt confirm: raises or lowers MEK5 binding to wildtype human MEKK2, retest; shares compounds with MEKK3 PB1 HTS; bead flow cytometry, Alexa488-MEK5 binding to MEKK2 WT; actives lie on both sides; binding response (% of control), % at 10 µM; actives 2.4% (n = 5,900); AID 1892; in the data active means binding response below about 16% or above about 210%; inactive means in between
MEKK2mut confirm: signal of MEK5 binding to mutant human MEKK2, retest; actives 2% (n = 5,900); percent response, % at 10 µM; bead flow cytometry, Alexa488-MEK5 binding to MEKK2 mutant; shares compounds with MEKK3 PB1 HTS; AID 1893; in the data active means percent response mostly above about 71%, no sharp cut-off; inactive means mostly below about 38%;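 further: higher means compound restores mutant binding toward wildtype level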
MEKK3-MEK5 inh: MEKK3-MEK5 PB1 inhibition, single concentration confirmation. AID 1894. shares compounds with MEKK3 PB1 HTS. binding response (% of control), % at 10 µM. actives 1.8% (n = 5,900). bead flow cytometry, Alexa488-MEK5 binding to MEKK3; stronger effect = lower value;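 active means binding response below 72% of control, or above a set upper limit, though filed actives all read lower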;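 further: 100% = DMSO only wells and 0% = binding blocked by excess unlabeled MEK5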
Numbers without * were called inactive; [ ] = dose if it differs, or a comment. Only some compounds are listed: those with a hit (about 2.5% of all), similar ones and a draw of the others.

Screening O=C(CCSCc1cccc(Cl)c1)NCCc1ccccc1 returned MEKK2 WT-MEK5 106.0, MEKK2 mut-MEK5 0.0, T cell modulator 266.1, UCH37 inh 0.4, Rce1 inh inactive, MEKK3 PB1 HTS 134.0*, MEKK2wt confirm 105.0, MEKK2mut confirm 7.0 and MEKK3-MEK5 inh 105.0.
`CC(NCCCOc1cccc2ccccc12)c1ccccc1` (stereo not given) gave MEKK2 WT-MEK5 175.0*, MEKK2 mut-MEK5 18.0, T cell modulator 435.8, UCH37 inh 3.7, Rce1 inh inactive, MEKK3 PB1 HTS 107.0, MEKK2wt confirm 156.0, MEKK2mut confirm 26.0 and MEKK3-MEK5 inh 110.0.
For O=C(CNC(=O)c1ccc(Cl)cc1)NN=Cc1cccnc1 the results were UCH37 inh 2.6.
`CC(=O)OC(C(=O)NC1CCCCC1)c1ccccc1Cl` (stereo not given) gave MEKK2 WT-MEK5 101.0, MEKK2 mut-MEK5 -4.0, T cell modulator 536.7, UCH37 inh 1.6, Rce1 inh inactive and MEKK3 PB1 HTS 97.0.
O=S(=O)(c1ccccc1)n1ccc(-c2cnc(-c3ccccc3)s2)n1 was read as MEKK2 WT-MEK5 122.0, MEKK2 mut-MEK5 4.0, T cell modulator 242.6, UCH37 inh -6.4, Rce1 inh inactive, MEKK3 PB1 HTS 129.0*, MEKK2wt confirm 99.0, MEKK2mut confirm -3.0 and MEKK3-MEK5 inh 100.0.
Screening COc1ccc(C=NNC(=O)c2cccnc2)cc1CN1CCCc2ccccc21 returned UCH37 inh 2.3.
For Cc1ccc2nc(CSc3nnc(-c4ccco4)o3)cc(=O)n2c1 the results were MEKK2 WT-MEK5 91.0, MEKK2 mut-MEK5 -3.0, T cell modulator 471.7, UCH37 inh -2.6, Rce1 inh inactive, MEKK3 PB1 HTS 71.0*[inhibitor], MEKK2wt confirm 105.0, MEKK2mut confirm -1.0 and MEKK3-MEK5 inh 107.0.
Screening CC(=NNC(=O)c1cccc(S(=O)(=O)N2CCOCC2)c1)c1ccc(C)cc1 returned UCH37 inh -1.4.
For O=C(/C=C/c1ccccc1Cl)Nc1ccncc1 the results were MEKK2 WT-MEK5 103.0, MEKK2 mut-MEK5 6.0, T cell modulator 163.8, UCH37 inh 0.7, Rce1 inh inactive and MEKK3 PB1 HTS 103.0.
Screening O=C1c2ccc([N+](=O)[O-])cc2C(=O)N1Cc1cccnc1 returned MEKK2 WT-MEK5 118.0, MEKK2 mut-MEK5 25.0*, T cell modulator 362.6, UCH37 inh 1.3, Rce1 inh inactive, MEKK3 PB1 HTS 111.0, MEKK2wt confirm 105.0, MEKK2mut confirm -2.0 and MEKK3-MEK5 inh 106.0.
For CC(C)NCC(O)COc1ccc2c(c1)CCC2 (stereo not given) the results were MEKK2 WT-MEK5 108.0, MEKK2 mut-MEK5 1.0, T cell modulator 416.9, UCH37 inh 5.8, Rce1 inh inactive, MEKK3 PB1 HTS 140.0*, MEKK2wt confirm 95.0, MEKK2mut confirm -3.0 and MEKK3-MEK5 inh 90.0.
COc1ccccc1C1CCN(Cc2ccc3ccccc3c2)CC1 was read as MEKK2 WT-MEK5 138.0*, MEKK2 mut-MEK5 36.0*, T cell modulator 165.5, UCH37 inh 0.4, Rce1 inh inactive, MEKK3 PB1 HTS 106.0, MEKK2wt confirm 135.0, MEKK2mut confirm 12.0 and MEKK3-MEK5 inh 100.0.
For CCc1ccc(Nc2n[n+](-c3ccccc3)c(/C=C/c3ccccc3)s2)cc1 the results were MEKK2 WT-MEK5 189.0*, MEKK2 mut-MEK5 25.0*, T cell modulator 450.2, UCH37 inh -0.5, Rce1 inh active, MEKK3 PB1 HTS 108.0, MEKK2wt confirm 178.0, MEKK2mut confirm 49.0 and MEKK3-MEK5 inh 102.0.
For CN(C)C=Nc1ncc(C(=O)c2ccc(Cl)cc2Cl)s1 the results were UCH37 inh -0.3.
For Nc1nc(O)c(N=Nc2ccc(S(N)(=O)=O)cc2)c(=O)[nH]1 the results were MEKK2 WT-MEK5 103.0, MEKK2 mut-MEK5 6.0, T cell modulator 218.2, UCH37 inh 6.5, Rce1 inh inactive and MEKK3 PB1 HTS 104.0.
Screening NS(=O)(=O)c1ccc(CCNCc2ccccc2OCc2ccc(Cl)cc2)cc1 returned MEKK2 WT-MEK5 145.0*, MEKK2 mut-MEK5 8.0, T cell modulator 259.3, UCH37 inh 5.5, Rce1 inh inactive, MEKK3 PB1 HTS 106.0, MEKK2wt confirm 129.0, MEKK2mut confirm 16.0 and MEKK3-MEK5 inh 108.0.
`CCCC(C)NC(=O)Cc1ccc(Br)cc1` (stereo not given) gave MEKK2 WT-MEK5 108.0, MEKK2 mut-MEK5 0.0, T cell modulator 363.4, UCH37 inh 6.2, Rce1 inh inactive, MEKK3 PB1 HTS 140.0*, MEKK2wt confirm 102.0, MEKK2mut confirm 2.0 and MEKK3-MEK5 inh 99.0.
`COc1ccc(-n2cccc2/C=C2/NC(=O)N(c3cccc(Cl)c3)C2=O)cc1` gave MEKK2 WT-MEK5 105.0, MEKK2 mut-MEK5 0.0, T cell modulator 417.4, UCH37 inh -1.1, Rce1 inh inactive, MEKK3 PB1 HTS 130.0*, MEKK2wt confirm 102.0, MEKK2mut confirm 5.0 and MEKK3-MEK5 inh 101.0.
O=C(NN=C/C=C/c1ccc(Br)cc1)C(O)c1ccccc1 (stereo not given) was read as UCH37 inh 5.0.
C=CCNC(=O)c1ccc(-c2ccc([N+](=O)[O-])cc2)o1 was read as MEKK2 WT-MEK5 113.0, MEKK2 mut-MEK5 1.0, T cell modulator 162.4, Rce1 inh inactive, MEKK3 PB1 HTS 194.0*, MEKK2wt confirm 103.0, MEKK2mut confirm -6.0 and MEKK3-MEK5 inh 101.0.
Cc1[nH]n(-c2ccccc2)c(=O)c1C=NN1CCOCC1 was read as UCH37 inh 3.2.
